dFosB activator = enhances mouse delta FosB homodimer DNA binding; AID 493131; actives 0.99% (n = 340,000); P13346; activation, % at 25 µM; purified delta FosB, TAMRA-CDK5 oligo fluorescence polarization; percent of positive-control signal above neutral wells;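 active = mean activation above about 17%, with every replicate also reaching it, limit read from the data, passing the limit was not always enough; inconclusive = only one of the two conditions met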
Target sequence (P13346 whole entry, looked up): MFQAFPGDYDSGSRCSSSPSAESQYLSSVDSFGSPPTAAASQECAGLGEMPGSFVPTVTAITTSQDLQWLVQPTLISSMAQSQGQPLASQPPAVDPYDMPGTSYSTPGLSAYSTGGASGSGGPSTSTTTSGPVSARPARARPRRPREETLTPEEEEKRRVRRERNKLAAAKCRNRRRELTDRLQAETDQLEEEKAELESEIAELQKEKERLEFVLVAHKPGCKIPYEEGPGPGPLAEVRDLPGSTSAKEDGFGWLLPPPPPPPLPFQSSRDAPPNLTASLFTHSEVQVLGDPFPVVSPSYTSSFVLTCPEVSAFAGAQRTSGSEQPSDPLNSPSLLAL
Rtt109 HAT inh = inhibitors of Candida albicans Rtt109/Vps75 histone acetyltransferase | Q5AAJ8 | purified Rtt109/Vps75, ThioGlo CoA-SH fluorescence, 4 h | inhibition, % at 34.9 µM | actives 0.16% (n = 330,000) | AID 540336;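 active = inhibition of at least 50% in every replicate; inconclusive = best replicate reaches 50% inhibition but some replicates fall short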
Target sequence (Q5AAJ8 whole entry, looked up): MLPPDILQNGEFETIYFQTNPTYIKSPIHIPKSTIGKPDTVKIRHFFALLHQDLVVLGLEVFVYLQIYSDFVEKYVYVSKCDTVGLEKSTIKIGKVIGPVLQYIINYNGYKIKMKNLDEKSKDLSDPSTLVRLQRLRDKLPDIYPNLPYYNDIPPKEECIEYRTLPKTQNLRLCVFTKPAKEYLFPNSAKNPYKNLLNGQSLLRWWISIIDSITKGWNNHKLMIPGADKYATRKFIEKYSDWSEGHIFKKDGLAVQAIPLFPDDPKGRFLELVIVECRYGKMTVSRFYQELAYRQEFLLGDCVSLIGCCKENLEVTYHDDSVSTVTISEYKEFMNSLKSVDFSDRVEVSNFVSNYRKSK
miR-122 sensor = miR-122 inhibition in Huh7 cells; activation (reporter increase), % at 12.5 µM; actives 0.3% (n = 340,000); Huh7 miR-122 Renilla luciferase sensor, 48 h; neutral wells = 0, positive control = 100; AID 602342;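 active = mean replicate activation score at least 90 and every replicate individually at or above 90; inconclusive = only one of the two criteria met; inactive = neither criterion met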;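 note: higher luciferase means less miR-122 activity so hits act as miR-122 inhibitors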
Cneo AK release = Cryptococcus neoformans lysis via adenylate kinase release; C. neoformans lysis, adenylate kinase release luminescence, 4 h; normalised: neutral wells 0, clomiphene wells 100; lysis activity, % at 15 µM; actives 0.2% (n = 360,000);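 active = mean lysis activity across replicates of at least 80%, whatever share of replicates individually reach that level; inactive = mean lysis activity below 80%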
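Assay system: log-phase C. neoformans yeast / Quantity: yeast cell density of 5 × 10^6 cells/mL / Medium: fresh YPD growth medium / Compound: single dose / Timing: static 4 h at 37 °C with compound, 1 h detection / Measured by: adenylate kinase release luminescence / Read-out: lysis from increased AK signal / Benchmarks: Clomiphene as positive lysis control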
INS-1E GSIS act = primary screen for activators of insulin secretion dependent on glucose, INS-1E cells, GLuc reporter luminescence | INS-1E GLuc reporter insulin secretion, 2-3 h | activation, % at 16.6 µM | AID 743287 | actives 0.61% (n = 370,000);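 active = lowest replicate activation of at least 40%, so every replicate reaches that level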
Env fusion inh = blocks HIV Env-driven cell-cell fusion; actives 1.1% (n = 360,000); AID 651610; HeLa-JRFL Env/CEM21 cell fusion, luciferase; inhibition, % at 12.3 µM;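 active = mean replicate inhibition score of at least 50 and every replicate individually at or above 50; inconclusive = only one of the two criteria met; inactive = mean below 50 and not all replicates reaching 50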
Hits are given with their value; i = inactive; ? = inconclusive; nt = not tested or not shown; [ ] = another dose, or the depositor's remark. Shown are actives, neighbours in structure and some others; about 2.4% of the full set was active somewhere.

SMILES	dFosB activator	Rtt109 HAT inh	miR-122 sensor	Cneo AK release	INS-1E GSIS act	Env fusion inh
C[C@H](CO)N1C[C@H](C)[C@@H](CN(C)S(=O)(=O)c2cn(C)cn2)Oc2ccc(NC(=O)C3CCCCC3)cc2CC1=O	nt	nt	i	i	i	i
Clc1ccccc1CN(Cc1ccccc1)c1ncnc2nc[nH]c12	i	i	i	i	nt	nt
COc1ccc(Nc2nc(NCc3ccco3)nc(N/N=C/c3ccc(O)cc3)n2)cc1	41.8	i	i	i	i	nt
O=C(NCc1ccc(Cl)cc1)C(=O)NCC(c1cccnc1)N1CCN(c2ccc(F)cc2)CC1 (stereo not given)	i	i	nt	nt	i	62
OC[C@@H]1[C@@H](c2ccccc2)C2(CN(Cc3nccs3)C2)N1Cc1ccccc1	nt	nt	nt	nt	i	nt
Cc1cc(C)c(OCC(=O)OCC(=O)N(C)C2CCS(=O)(=O)C2)c(C)c1 (stereo not given)	i	i	i	i	41.2	i
O=C(NCCCn1ccnc1)/C(=C/c1ccccc1)NC(=O)c1ccccc1	i	i	i	nt	i	i
O=c1c2c([N+](=O)[O-])cc([N+](=O)[O-])cc2sn1Cc1ccccc1	i	i	nt	i	128	i
CCCNC(=O)N1CC2(CN(C(=O)CCC)C2)c2c(n(C)c3cc(OC)ccc23)[C@H]1CO	nt	nt	nt	nt	i	nt
COc1ccc([N+](=O)[O-])c(S(=O)(=O)c2ccc(Cl)cc2)n1	i	i	nt	i	59	i
C[C@H]1CN([C@@H](C)CO)C(=O)Cc2cc(NC(=O)Cc3ccccc3)ccc2O[C@@H]1CN(C)S(=O)(=O)c1ccccc1	nt	nt	i	i	i	i
O=C(NC1CCCC1)[C@@H]1[C@@H](CO)[C@@H]2Cn3c(ccc(-c4cccnc4)c3=O)[C@H]1N2CC1CC1	nt	nt	i	i	i	nt
C[C@H](O)[C@@H]1C(=O)N2CCc3c([nH]c4cccc(-c5ccccc5)c34)[C@@H]2C[C@@H]1N(C)C(=O)NC1CCCCC1	nt	nt	nt	nt	i	60.6
COc1ccc(NC(=O)Cn2nnc(C(=O)NCc3cccs3)c2N)cc1	i	i	nt	nt	i	i
CC1CN(S(=O)(=O)c2cc(C(=O)NCCC3=CCCCC3)ccc2Cl)CC(C)O1 (stereo not given)	i	i	nt	nt	i	68.2
COc1ccc(Cn2c(SCc3ccc(C)cc3)nc3cc(OC)c(OC)cc3c2=N)cc1Cl	58.8	i	i	i	nt	122.4
COc1cccc(-c2ccc3n(c2=O)C[C@H]2[C@H](CO)[C@@H](C(=O)NCCN4CCCCC4)N(C)[C@@H]32)c1	nt	nt	nt	i	i	i
C[C@H]1CN([C@@H](C)CO)S(=O)(=O)c2ccc(-c3ccc(C(=O)N(C)C)cc3)cc2O[C@H]1CN(C)C(=O)Cc1ccccn1	nt	nt	i	i	i	i
COc1cc(CC(=O)O)ccc1OCc1ccccc1	i	i	i	i	i	i
C[C@@H]1CN([C@H](C)CO)S(=O)(=O)c2ccc(C#Cc3ccccc3)cc2O[C@H]1CN(C)C(=O)C1CC1	nt	nt	i	i	i	58[16.7 µM]
Cc1ccc(NC(=O)Cn2cc(S(=O)(=O)c3ccc(F)cc3)c(=O)c3cc(F)ccc32)cc1	i	i	i	i	i	i
CCCN(C(=O)CCc1cn(CCC)c2ccccc12)c1ccc(Oc2cccnc2)cc1	nt	nt	nt	nt	i	69.8
C[C@@H]1CN([C@@H](C)CO)S(=O)(=O)c2ccc(C#CC3CCCC3)cc2O[C@H]1CN(C)C(=O)Cc1ccccc1	nt	nt	108[16.7 µM]	i	i	i
CN(C)CC(=O)Nc1ccc2c(c1)[C@H]1C[C@H](CC(=O)NCc3ccc(Cl)cc3)O[C@H](CO)[C@H]1O2	nt	nt	i	i	i	nt
Cc1ccc(S(=O)(=O)Oc2ccccc2-c2ccccc2)cc1	i	i	i	i	nt	60.4
SMILES	dFosB activator	Rtt109 HAT inh	miR-122 sensor	Cneo AK release	INS-1E GSIS act	Env fusion inh
O=C(CNC(=O)c1ccccc1Br)N/N=C/c1cc(Br)ccc1O	32.1	nt	i	i	i	i
O=C(Nc1ccccc1)N1CC(=O)N2[C@@H](CO)[C@H](c3ccc(C#CC4CC4)cc3)[C@@H]2C1	nt	nt	nt	nt	i	nt
O=C(CCCN1C(=O)/C(=C/c2ccccc2Cl)SC1=S)NNC(=O)c1ccc(Cl)cc1Cl	?	i	nt	nt	nt	56.6
C[C@H]1CCCCO[C@@H](CN(C)C(=O)C2CCCCC2)[C@@H](C)CN([C@@H](C)CO)C(=O)c2cc(NC(=O)Nc3ccccc3)ccc2O1	nt	nt	i	i	i	64[16.7 µM]
C[C@H]1CN([C@@H](C)CO)C(=O)c2cc(C#CC3CC3)cnc2O[C@@H]1CN(C)C(=O)c1ccc(F)cc1	nt	nt	i	i	i	i
Cc1ccc(S(=O)(=O)N2C[C@H]3[C@H]4C(=O)N(Cc5ccccc5)C(=O)[C@H]4CC(=O)[C@H]3[C@@H]2c2ccccc2F)cc1	nt	nt	i	i	i	?
COc1cccc(-c2cnc3c(c2)C(=O)N([C@H](C)CO)C[C@@H](C)[C@H](CN(C)Cc2ccncc2)O3)c1	nt	nt	i	i	i	i
C[C@@H]1CN([C@@H](C)CO)C(=O)c2cc(NS(=O)(=O)c3ccccc3)ccc2O[C@@H](C)CCCCO[C@@H]1CN(C)C(=O)c1ccncc1	nt	nt	i	i	i	i
COc1cc2ccc(CC(=O)O)cc2cc1OC	nt	nt	nt	nt	77.2	i
Cc1ccc(C(=O)N/N=C\c2cccc(OC(=O)c3cccc(F)c3)c2)cn1	i	i	i	i	i	i
COc1ccc(/C=C2/SC(=S)N(CCC(=O)O)C2=O)cc1	i	i	i	i	i	57.6
C[C@@H]1CN([C@H](C)CO)C(=O)c2cc(NC(=O)CCC(F)(F)F)ccc2O[C@@H](C)CCCCO[C@H]1CN(C)S(=O)(=O)c1cccs1	nt	nt	i	i	i	i
CCOC(=O)c1c(C)[nH]c(C(=O)COC(=O)/C=C/c2ccc3c(c2)OCO3)c1C	i	i	nt	nt	59	i
CCN1C(=O)Nc2cccc3cccc1c23	i	i	i	i	i	61.9
COc1ccccc1NC(=O)N[C@@H]1CC[C@H](CC(=O)N[C@H](C)c2ccccc2)O[C@@H]1CO	nt	nt	nt	i	i	75[16.7 µM]
COc1cc(NC(=O)c2cccnc2)ccc1-c1cc2ccccc2oc1=O	nt	nt	nt	nt	i	i
CCCCN1C=CC(=C2C(=O)c3ccccc3C2=O)C=C1	i	nt	i	i	i	84
COc1cc(/C=N/O)ccc1OCc1ccc(C(=O)O)cc1	i	i	i	i	nt	113
CN(C)/C=N/c1c(C#N)cnn1-c1ncnc2sc(-c3ccccc3)cc12	i	i	nt	i	74	nt
O=C(O)C(Cc1ccccc1)N1C(=O)/C(=C/c2ccccc2)SC1=S (stereo not given)	i	53	i	i	i	i
O=C(N/N=C/c1ccncc1)c1cccc([N+](=O)[O-])c1	nt	nt	nt	nt	i	i

Screens from PubChem BioAssay.
